Some results are limits rather than exact numbers.

In the experiment the test system is Plasmodium falciparum. The experiment is described as follows: Antimalarial activity against chloroquine-resistant Plasmodium falciparum Dd2 assessed as parasite growth inhibition after 72 hrs by SYBR Green 1 assay. Format: functional. The note with it: Dd2, 72 h. The method in brief:
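Viability was read by SYBR Green I DNA quantitation and normalized to DMSO-treated untreated controls. IC50 came from nonlinear regression, averaging at least three independent experiments run in triplicate, with standard deviations.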
For the compound `CO[C@]12OC(=O)C(C)=C1C1=C3[C@](C)([C@@H]4C[C@@H]4[C@@]3(O)C[C@@H]3[C@]14OC(=O)C1=C4C[C@H]4[C@](O)(COC(=O)/C(C)=C/COC(=O)CCC(=O)OC1)[C@H]1C[C@H]1[C@]34C)[C@H]2O`, the IC50 is greater than 25 µM. As for `C=C1[C@H]2C[C@H]2[C@@]2(C)[C@H]1[C@@H](OC(C)=O)C1=C(C)C(=O)O[C@@]13C1=C4[C@](C)([C@@H]5C[C@@H]5[C@@]4(O)C[C@H]32)[C@@H](O)C(=O)/C1=C(/C)C(=O)OC`, the IC50 was greater than 25 µM.

`COC(=O)/C(C)=C1\C(=O)[C@H](O)[C@]2(C)C3=C(C[C@@H]4[C@]5(OC(=O)C(CO)=C5C[C@H]5[C@H](COC(C)=O)[C@H]6C[C@H]6[C@]45C)[C@H]31)[C@H]1C[C@H]12`: the IC50 was determined as 0.58 µM. With `C=C1[C@H]2C[C@H]2[C@@]2(C)[C@H]1[C@@H](OC(C)=O)C1=C(C)C(=O)O[C@@]13C1=C4[C@@](C)(C(=O)[C@@]5(O)OC(=O)C(C)=C15)[C@@H]1C[C@@H]1[C@@]4(O)C[C@H]32`, the IC50 was greater than 25 µM. With `C=C1[C@H]2C[C@H]2[C@@]2(C)[C@H]1[C@@H](OC(C)=O)C1=C(C)C(=O)O[C@@]13C1=C4[C@](O)(C[C@H]32)[C@H]2C[C@H]2[C@]4(C)CC(=O)/C1=C(/C)C(=O)OC` the figure was greater than 25 µM; with `COC(=O)/C(C)=C1\C(=O)[C@H](O)[C@]2(C)C3=C(C[C@@H]4[C@]5(OC(=O)C(CO)=C5C[C@H]5[C@](O)(COC(=O)C=C(C)C)[C@H]6C[C@H]6[C@]45C)[C@H]31)[C@H]1C[C@H]12`, 0.211 µM; with `COC(=O)/C(C)=C1\C(=O)[C@H](O)[C@]2(C)C3=C1[C@]14OC(=O)C5=C1C[C@H]1[C@](O)(COC(=O)/C(C)=C/COC(=O)CCC(=O)OC5)[C@H]5C[C@H]5[C@]1(C)[C@@H]4C[C@]3(O)[C@H]1C[C@H]12`, greater than 25 µM. For `COC(=O)/C(C)=C1\C(=O)[C@H](O)[C@]2(C)C3=C(C[C@@H]4[C@]5(OC(=O)C(CO)=C5C[C@H]5[C@H](CO)[C@H]6C[C@H]6[C@]45C)[C@H]31)[C@H]1C[C@H]12`, the IC50 came out at 11.4 µM.

With `C[C@@]12C=C3OC(=O)C(CO)=C3C[C@H]1[C@@H](CO)[C@H]1C[C@H]12`, the IC50 was greater than 25 µM. With `CC1=C2CC3=C(C)[C@H]4C[C@H]4[C@]3(C)C[C@@H]2OC1=O`, the IC50 was greater than 25 µM. With `C=C1[C@@H]2C[C@@H]2[C@]2(C)[C@@H]3CC4=C5[C@H](/C(=C(\C)C(=O)OC)C(=O)[C@H](O)[C@@]5(C)[C@@H]5C[C@H]45)[C@@]34OC(=O)C(C)=C4C[C@@H]12` the figure was 1.5 µM; with `CC1=C2C3=C4[C@](C)([C@@H]5C[C@@H]5[C@@]4(O)C[C@@H]4[C@]35OC(=O)C3=C5C[C@H]5[C@](O)(COC(=O)/C=C(\C)COC(=O)CCC(=O)OC3)[C@H]3C[C@H]3[C@]45C)[C@@H](O)[C@@]2(O)OC1=O`, 7.1 µM; with `CC(=O)OC[C@H]1[C@H]2C[C@H]2[C@]2(C)C=C3OC(=O)C(CO)=C3C[C@@H]12`, greater than 25 µM. With `COC(=O)/C(C)=C1\C(=O)[C@H](O)[C@]2(C)C3=C(C[C@@H]4[C@]5(OC(=O)C(C)=C5C[C@H]5[C@H](COC(C)=O)[C@H]6C[C@H]6[C@]45C)[C@H]31)[C@H]1C[C@H]12` the figure was 1.8 µM; with `COC(=O)/C(C)=C1\C(=O)[C@H](O)[C@]2(C)C3=C1[C@]14OC(=O)C5=C1C[C@H]1[C@](O)(COC(=O)/C=C(\C)COC(=O)CCC(=O)OC5)[C@H]5C[C@H]5[C@]1(C)[C@@H]4C[C@]3(OO)[C@H]1C[C@H]12`, 0.474 µM.

The values above are taken from ChEMBL document CHEMBL4004786, “Nanomolar Antimalarial Agents against Chloroquine-Resistant Plasmodium falciparum from Medicinal Plants and Their Structure-Activity Relationships” (J Nat Prod, 2017).
